ChEMBL document CHEMBL5126648, “Charting the Chemical Space of Acrylamide-Based Inhibitors of zDHHC20” (ACS Med Chem Lett, 2022)
Activity calls are given as the source filed them. The calls are words filed in the database; no cut-off is given here.

What was measured:
[1] = target: T1, Palmitoyltransferase ZDHHC20 (Homo sapiens, UniProt Q5W0Z9); experiment: Inhibition of human myc-His6-tagged zDHHC20 expressed in HEK293T cells using 5-FAM-GTQGCMGLPCVVM-COOH as substrate preincubated for 1 hr followed by substrate addition and measured at 1 min interval for 2 hrs in presence of palmitoyl-CoA by fluorescence polarization assay
T1 sequence (Q5W0Z9 whole entry): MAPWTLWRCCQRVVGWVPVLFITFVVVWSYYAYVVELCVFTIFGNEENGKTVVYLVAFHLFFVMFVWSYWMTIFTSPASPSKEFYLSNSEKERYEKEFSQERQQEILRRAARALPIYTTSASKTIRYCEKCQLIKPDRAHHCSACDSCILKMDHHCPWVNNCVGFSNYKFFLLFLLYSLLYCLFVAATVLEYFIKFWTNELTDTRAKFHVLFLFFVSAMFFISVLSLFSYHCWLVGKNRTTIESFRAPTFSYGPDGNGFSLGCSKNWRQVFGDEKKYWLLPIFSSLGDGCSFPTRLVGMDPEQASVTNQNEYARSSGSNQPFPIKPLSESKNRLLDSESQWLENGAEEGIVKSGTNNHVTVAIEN
Procedure, shortened: (§1)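 Purified zDHHC20 run in the acyl-cLIP assay, an earlier adaptation by the same group. Enzyme-mediated acylation of a peptide is read as polarized fluorescence.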

[2] = Lipophilicity, log P of compound; format: physicochemical; conditions: octanol/water
[3] = target: T2, Palmitoyltransferase ZDHHC20 (Homo sapiens) (UniProt Q5W0Z9); experiment: Inhibition of human myc-His6-tagged zDHHC20 expressed in HEK293T cells at 10 uM using 5-FAM-GTQGCMGLPCVVM-COOH as substrate preincubated for 1 hr followed by substrate addition and measured at 1 min interval for 2 hrs in presence of palmitoyl-CoA by fluorescence polarization assay; conditions: time 3.0 hrs; procedure, shortened: as §1
T2 sequence (whole entry): T1 sequence (Q5W0Z9 whole entry)

[4] = target: T3, Palmitoyltransferase ZDHHC2 (Homo sapiens, UniProt Q9UIJ5); experiment: Inhibition of human myc-His6-tagged zDHHC2 expressed in HEK293T cells using 5-FAM-GTQGCMGLPCVVM-COOH as substrate preincubated for 30 mins followed by substrate addition and measured at 1 min interval for 2 hrs in presence of palmitoyl-CoA by fluorescence polarization assay
T3 sequence (Q9UIJ5 whole entry): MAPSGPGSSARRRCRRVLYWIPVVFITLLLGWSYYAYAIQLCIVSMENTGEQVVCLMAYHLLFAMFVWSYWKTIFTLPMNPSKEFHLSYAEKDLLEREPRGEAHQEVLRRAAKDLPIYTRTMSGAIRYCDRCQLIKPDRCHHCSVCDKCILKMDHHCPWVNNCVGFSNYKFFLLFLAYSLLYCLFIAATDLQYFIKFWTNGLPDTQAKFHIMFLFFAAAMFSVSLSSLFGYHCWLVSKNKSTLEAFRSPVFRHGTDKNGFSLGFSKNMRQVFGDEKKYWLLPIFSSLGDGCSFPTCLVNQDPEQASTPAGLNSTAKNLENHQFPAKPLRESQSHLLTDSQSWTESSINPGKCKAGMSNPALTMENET

[5] = target: T4, Palmitoyltransferase ZDHHC2 (Homo sapiens) (UniProt Q9UIJ5); experiment: Binding affinity to human myc-His6-tagged zDHHC2 expressed in HEK293T cells at 1 uM measured after 1 hr by TAMRA-azide-labelled in-gel fluorescence analysis; format: cell-based
T4 sequence (whole entry): T3 sequence (Q9UIJ5 whole entry)
Procedure, shortened: (§2)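 Myc-tagged enzyme overexpressed in HEK293T cells; cells treated with probe at 1 μM for 1 h. Lysates then clicked to TAMRA-azide, proteins resolved by SDS-PAGE and read by in-gel fluorescence. Expression checked by anti-myc Western blot. n = 2.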

[6] = target: T2, Palmitoyltransferase ZDHHC20 (Homo sapiens); experiment: Binding affinity to human myc-His6-tagged zDHHC20 expressed in HEK293T cells at 1 uM measured after 1 hr by TAMRA-azide-labelled in-gel fluorescence analysis; format: cell-based; procedure, shortened: as §2
[7] = target: T4, Palmitoyltransferase ZDHHC2 (Homo sapiens); experiment: Inhibition of human myc-His6-tagged zDHHC2 expressed in HEK293T cells at 10 uM using 5-FAM-GTQGCMGLPCVVM-COOH as substrate preincubated for 30 mins followed by substrate addition and measured at 1 min interval for 2 hrs in presence of palmitoyl-CoA by fluorescence polarization assay; conditions: time 150.0 min

Structure (SMILES)	IC50 [1] [nM]	logP [2]	IC50 [4] [nM]	also measured
C#CCOC(=O)/C=C/C(=O)NCCCCCCCCCCCCCC	–	–	–	Activity [5]: Active; Activity [6]: Active
C=CC(=O)NCCCCCCCCCCCCCC	21400	–	59900	–
C=CC(=O)N(CC#N)CCOCCCCCCCCCCC	1970	4.1	–	inhibition [7]: Active
CCCCCCCCCCCCCCNC(=O)/C=C\C(=O)OC	–	–	–	inhibition [3]: Active
CCCCCCCCCCCCCCC(Br)C(=O)O (centres undefined)	5550	–	2020	–
CCCCCCCCCCCCCCN(CC#N)C(=O)/C=C\C(=O)O	3450	–	–	–
C=CC(=O)N(CC#N)CCCCCCCCCCCCCC	1350	5.48	590	inhibition [7]: Active
C#CCN(CCCCCCCCCCCCCC)C(=O)C=C	–	–	–	Activity [5]: Active; Activity [6]: Active

Second part, led by results:

IC50 [1] [nM]	logP [2]	IC50 [4] [nM]	Structure (SMILES)	also measured
9730	3.33	–	CCCCCCCCCCCCCCNC(=O)/C=C\C(=O)OCc1cn(CCCNC(=O)CCNC(=O)[C@H](O)C(C)(C)CO)nn1	–
–	–	2020	CCCCCCCCCCCCCCNC(=O)/C=C\C(=O)Oc1ccccc1	inhibition [3]: 50%
2870	–	2660	CCCCCCCCCCCCCCNC(=O)/C=C\C(=O)OCC#N	–
3430	–	–	C#CCOC(=O)/C=C\C(=O)NCCCCCCCCCCCCCC	inhibition [7]: Active; Activity [5]: Active; Activity [6]: Active
–	4.55	–	CCCCCCCCCCCCCCNC(=O)/C=C\C(=O)OCc1cn(CCOCCOCCOCCO)nn1	inhibition [3]: Active
